# An excerpt weighted towards active compounds, which were near 3.1% of everything screened.
# PRMT1 FP inh – PRMT1 methyltransferase inhibitors, primary screen, biochemical, fluorescence polarization; Protein arginine N-methyltransferase 1 (Homo sapiens), Q99873; recombinant PRMT1, activity-based probe fluorescence polarization; inhibition, % at 2.79 µM; 370,000 tested, 1.3% active; AID 652257, 2013;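 active means inhibition above about 21% made by adding two undisclosed values, limit read from the data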
# UHRF1 binding – UHRF1 methylated DNA binding inhibitors, primary screen, counter-screen for MBD2 inhibitor project, biochemical, TR-FRET, human UHRF1, single concentration; UHRF1 binding to methylated oligo; inhibition, % at 4.4 µM; 370,000 tested, 0.75% active; AID 687016, 2013; in the data active means inhibition above about 21%;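 further: UHRF1 SRA domain binding a hemimethylated CpG hairpin DNA probe; 0% = median of test compound wells and 100% = reference inhibitor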
# ABHD5-PLIN5 inh – ABHD5-PLIN5 interaction inhibitors, primary screen, cell lysate, split luciferase complementation, luminescence | Perilipin-5 (Homo sapiens) + 1-acylglycerol-3-phosphate O-acyltransferase ABHD5 (Homo … | Split G. princeps luciferase complementation, 4 h | inhibition, % at 4 µM | 360,000 tested, 0.78% active | AID 602281, 2012;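 active means inhibition above the mean inhibition across every tested compound plus 3 SD, cut at about 22% in these data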;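 further: 0% = DMSO only wells and the 100% control is not disclosed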
# Target sequence (Q00G26 whole entry, looked up): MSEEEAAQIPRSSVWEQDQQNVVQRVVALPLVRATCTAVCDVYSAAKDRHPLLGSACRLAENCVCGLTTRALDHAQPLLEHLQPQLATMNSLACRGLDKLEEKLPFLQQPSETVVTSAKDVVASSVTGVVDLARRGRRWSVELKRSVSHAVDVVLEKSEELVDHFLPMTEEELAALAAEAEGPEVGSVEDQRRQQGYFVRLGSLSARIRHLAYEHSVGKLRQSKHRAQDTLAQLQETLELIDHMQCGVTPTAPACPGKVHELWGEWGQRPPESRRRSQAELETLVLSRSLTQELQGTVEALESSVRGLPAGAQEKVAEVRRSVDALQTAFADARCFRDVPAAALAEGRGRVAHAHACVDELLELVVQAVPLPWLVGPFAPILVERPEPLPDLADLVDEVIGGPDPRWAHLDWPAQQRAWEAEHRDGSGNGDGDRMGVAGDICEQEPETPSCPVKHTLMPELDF
# Target sequence (Q8WTS1 whole entry, looked up): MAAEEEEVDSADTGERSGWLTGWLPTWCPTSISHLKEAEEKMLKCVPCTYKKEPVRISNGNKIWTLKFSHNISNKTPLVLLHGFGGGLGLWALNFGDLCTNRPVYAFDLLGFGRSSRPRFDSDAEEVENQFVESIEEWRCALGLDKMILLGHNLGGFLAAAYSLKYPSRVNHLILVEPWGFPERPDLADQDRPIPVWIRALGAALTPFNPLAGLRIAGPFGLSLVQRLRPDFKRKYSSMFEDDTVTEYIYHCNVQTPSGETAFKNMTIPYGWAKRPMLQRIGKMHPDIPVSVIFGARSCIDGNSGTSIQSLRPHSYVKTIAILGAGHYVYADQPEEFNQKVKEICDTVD
# MBD2 DNA inh – inhibitors of MBD2 binding to methylated DNA, primary screen, biochemical, TR-FRET, DNA-binding domain, human; MBD2 binding to methylated oligonucleotide; AID 686964, 2013; 370,000 tested, 0.31% active; inhibition, % at 4.4 µM; in the data active means inhibition above about 13%
# LEDGF integ inh – blockers of LEDGF/p75-dependent integrase strand transfer – biochemical, TR-FRET, high throughput, primary screen; inhibition, % at 3.7 µM; 370,000 tested, 0.64% active; TR-FRET IN-LEDGF/p75 DNA integration, Eu/Cy5;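 active means inhibition above the screen-wide mean plus 3 SD, cut at about 13% in these data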;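 further: signal is the Cy5 over europium emission ratio at 671 and 618 nm; 0% = plate median of compound wells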
# RBBP9 inhibitor – human RBBP9 inhibitors, primary screen, biochemical, fluorescence polarization, FP-Rh probe, HTS; Serine hydrolase RBBP9 (Homo sapiens), O75884; recombinant RBBP9; inhibition, % at 7.94 µM; 220,000 tested, 0.2% active; AID 1515, 2009;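 active means inhibition above the campaign mean of all tested compounds plus 3 SD, cut at about 14% in these data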;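 further: plate controls were DMSO wells with RBBP9 for no effect and wells lacking RBBP9 protein for full effect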
#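 System: RBBP9 protein / Quantity: 2.5 µM RBBP9 dispensing solution, before mixing / Also added: Serine-hydrolase probe FP-Rh, 375 nM pre-mixing / Dosing: 7.94 µM single dose, 0.794% DMSO / Timing: enzyme-compound preincubation 30 min, then probe labeling 45 min, 25 °C / Signal: FP readout at 525/598 nm / Controls: DMSO-treated enzyme wells and wells lacking RBBP9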
# PRMT1 confirm – PRMT1 methyltransferase inhibitors, confirmation, biochemical, fluorescence polarization, triplicate; inhibition, % at 2.79 µM; shares compounds with PRMT1 FP inh; 3,300 tested, 42% active; recombinant His-PRMT1, activity-based probe fluorescence polarization;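 active means mean inhibition across replicates above the hit cutoff derived for the earlier primary screen, cut at about 22% in these data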
# Active calls of the source: *; i = inactive; . = no result shown.
SMILES,PRMT1 FP inh,UHRF1 binding,ABHD5-PLIN5 inh,MBD2 DNA inh,LEDGF integ inh,RBBP9 inhibitor,PRMT1 confirm
Nc1ccc2cc3[nH]c4cc(N)ccc4c3nc2c1,156*,i,-8,-96,0,.,-41
Cc1c(O)nc(SC2CC(=O)N(c3ccccc3)C2=O)[nH]c1=O (stereo not drawn),2,0,-4,1,-4,-2,.
Cc1cc(Oc2cccnc2)ccc1NC(=O)Cc1c(C)[nH]c2ccccc12,0,-2,.,1,-2,.,.
COc1cc(/C=C2/C(=O)NN(c3cccc(C)c3)C2=O)cc([N+](=O)[O-])c1O,32*,-1,11,-8,0,-12,18
Cc1cc(C(=O)Nc2ccc(Nc3ccccc3)cc2)ccc1[N+](=O)[O-],28*,-2,-3,-1,4,.,6
C=CCCC1CN(Cc2ccc(OC)cc2)S(=O)(=O)c2c(cccc2N2CCCC2)O1 (stereo not drawn),-3,-1,.,-4,1,.,.
Oc1ccc(-c2ccccc2F)c2cccnc12,-1,-4,.,-2,6,.,.
O=C(O)CCc1ccc(-c2cccs2)n1-c1ccc(C(=O)O)cc1,37*,5,21,-2,5,-12,10
CCCN(C(=O)c1cc(-c2ccco2)nc2ccccc12)c1c(N)n(Cc2ccccc2)c(=O)[nH]c1=O,33*,13,13,6,6,.,6
Cc1ccccc1Nc1n[nH]c(=S)s1,36*,2,-8,6,-7,.,6
COc1ccc2ccccc2c1C1CC(=O)N2CN(C3CCCCC3)CSC2=C1C#N (stereo not drawn),20,-7,-3,0,-2,2,.
CCOC(=O)CC[C@@]1(C(=O)OCC)C[C@@H](CC(=O)NCc2ccc(OC)c(OC)c2)C(=O)N2CCCC=C21,2,-2,.,1,-3,.,.
COc1ccc(-n2c(Cc3cccs3)nnc2SCC(=O)Nc2cccc3ccccc23)cc1,-4,0,.,-1,-4,.,.
COC(=O)[C@]12C[C@H](CC(=O)N3CCN(C(=O)c4ccco4)CC3)C(=O)N(Cc3ccco3)C1=C[C@H](C(C)(C)C)O[C@@H]2C,3,-1,.,0,-3,.,.
CCSc1nc(=S)cc(C)[nH]1,69*,1,-13,-4,7,4,41*
CC(C)NS(=O)(=O)c1ccc(OCC(=O)N2CCCC2)cc1,0,4,-9,4,-5,-9,.
O=C(COC(=O)c1ccc2ncsc2c1)NC(=O)c1ccccc1,27*,3,-5,5,-2,-8,2
CSC1=NS(=O)(=O)c2c(C)nn(C)c2S1,100*,4,-21,-4,-8,3,76*
Cc1cc(C)nc(SCC(=O)c2ccc([N+](=O)[O-])cc2)n1,37*,3,-12,-6,0,-9,3
Cc1cccc(-c2cccc3c4c([nH]c23)[C@@H]2C[C@H](N(C)C(=S)Nc3ccc(C#N)cc3)[C@H]([C@H](C)O)CN2CC4)c1,-2,-1,.,5,3,.,.
Cc1ccccc1CC1(CO)CCCN(C(=O)CCC(=O)c2ccccc2)C1 (stereo not drawn),0,-1,4,-2,-1,1,.
CN1Cc2c(N)cccc2C(c2ccccc2)C1 (stereo not drawn),44*,-11,1,-5,2,-10,8
Cc1cccc(/C=N/n2c(COc3ccccc3)n[nH]c2=S)c1,28*,1,-6,1,5,.,13
CCOc1ccc(N2C(=O)CC(NCc3ccc(F)cc3)C2=O)cc1 (stereo not drawn),55*,0,12,4,0,-9,2
CCN(CC)C(=O)CC[C@H]1CC[C@]2(CCCN(C(=O)c3ccc4ccccc4n3)C2)O1,6,1,.,-2,3,.,.
SMILES,PRMT1 FP inh,UHRF1 binding,ABHD5-PLIN5 inh,MBD2 DNA inh,LEDGF integ inh,RBBP9 inhibitor,PRMT1 confirm
CCc1c(O)nc(SCC(=O)Nc2ccccc2)n(-c2ccccc2)c1=O,18,1,-1,1,0,-6,.
COc1cc(/C=C/C(=O)O)cc(S(=O)(=O)Nc2ccc3nc(C)sc3c2)c1OC,25*,-2,-4,0,5,-4,28*
S=C(Nc1cc(Cl)cc(Cl)c1)NC(c1ccccc1)c1ccccc1,-5,0,.,-1,-1,.,.
C[n+]1c2n(c3ccccc31)N=C(c1ccc(Br)cc1)CS2,57*,-69,-12,-1,4,-4,2
C[C@H]1C2CC(OC(=O)Nc3cccc(C(F)(F)F)c3)C(C2)[C@H]2CCCCN21 (stereo partly drawn),0,0,.,3,-1,.,.
Cn1cc(Br)c(NC(=O)/C=C/C(=O)O)n1,36*,1,3,-1,3,-3,4
O=C1C=C(NCc2ccco2)CCC1,3,-2,5,-2,-1,3,.
CCC[C@H]1[C@@H](OC(=O)NC2CCCCC2)CC[C@@]23CCCN2C(=O)CCC[C@@H]13,-6,1,.,-1,-2,.,.
CN(C(=O)CNC(=O)c1ccccc1OCC(=O)Nc1ccc(I)cc1)c1ccccc1,31*,-1,.,-2,1,.,-3
Cc1ccc(S(=O)(=O)NCC23C=CC(O2)C2C(=O)N(c4ccccc4)C(=O)C23)cc1 (stereo not drawn),81*,-1,15,4,-2,5,11
Cc1ccc(N2C(=O)CC(N(O)C3CC(=O)N(c4ccc(C)cc4)C3=O)C2=O)cc1 (stereo not drawn),4,4,-4,-2,-3,-10,.
COc1ccc(-n2c(C)ccc2-c2ccccc2)cn1,56*,2,1,3,-5,.,14
Nc1ccc(N2CCCC2)c(S(=O)(=O)Nc2cccc(C(F)(F)F)c2)c1,47*,-2,-18,-3,-2,.,7
Cc1ccc(C2=NN=C(NC(=O)C(F)(F)F)SC2)cc1,58*,0,-21,4,0,1,61*
CC1CCN(C2CC(=O)N(c3ccc(Br)cc3Br)C2=O)CC1 (stereo not drawn),64*,0,12,1,5,2,16
Cc1ccc(N2C(=O)C3C4C=CC(CNC(=S)N5CCN(c6ccccc6)CC5)(O4)C3C2=O)cc1 (stereo not drawn),43*,0,2,-2,3,11,44*

# Screens as filed in PubChem.
